In article PMC4862007 (Cell metabolism, 2015):

Biological target: T1, ABHD5 / PLIN1 (luciferase complementation) (Mus musculus, UniProt Q9DBL9)
T1 sequence (Q9DBL9 1-351): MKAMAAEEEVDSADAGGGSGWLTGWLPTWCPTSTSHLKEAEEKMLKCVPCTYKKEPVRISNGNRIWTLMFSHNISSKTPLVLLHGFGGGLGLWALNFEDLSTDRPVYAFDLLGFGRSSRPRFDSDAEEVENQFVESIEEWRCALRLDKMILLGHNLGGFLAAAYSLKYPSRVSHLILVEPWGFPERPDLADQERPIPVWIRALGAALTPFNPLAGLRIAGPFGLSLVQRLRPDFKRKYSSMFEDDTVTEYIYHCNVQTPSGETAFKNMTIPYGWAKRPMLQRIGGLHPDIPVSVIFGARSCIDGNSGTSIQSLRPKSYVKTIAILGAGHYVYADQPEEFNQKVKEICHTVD
T1 sequence (Q8CGN5 1-517 partner): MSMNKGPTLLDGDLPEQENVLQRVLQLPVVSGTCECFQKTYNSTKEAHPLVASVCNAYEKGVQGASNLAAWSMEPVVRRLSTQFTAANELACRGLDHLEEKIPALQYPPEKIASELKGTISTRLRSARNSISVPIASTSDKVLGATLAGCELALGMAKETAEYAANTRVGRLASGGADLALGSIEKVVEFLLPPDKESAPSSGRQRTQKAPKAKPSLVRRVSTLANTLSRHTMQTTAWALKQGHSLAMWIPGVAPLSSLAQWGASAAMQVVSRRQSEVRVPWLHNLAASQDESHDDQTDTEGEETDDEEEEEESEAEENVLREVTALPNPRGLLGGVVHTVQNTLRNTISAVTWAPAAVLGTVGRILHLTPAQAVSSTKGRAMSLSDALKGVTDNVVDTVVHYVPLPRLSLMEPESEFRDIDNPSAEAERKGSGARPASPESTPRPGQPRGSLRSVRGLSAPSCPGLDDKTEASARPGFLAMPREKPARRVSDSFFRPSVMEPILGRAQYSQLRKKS
Test: luciferase complementation, disruption of ABHD5-PLIN1 binding
Assay type: biochemical
Settings: mixed 293T lysates, 4 h, room temperature; n=8
In short: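 Lysates are prepared separately from transfected 293T cells and equal amounts of each are combined. Test compound is added in DMSO, with a DMSO vehicle control. After 4 h at room temperature, complementation is read as luciferase activity.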

| Compound | IC50 [nM] |
| --- | --- |
| Cc1ccc2c(CC(=O)N3CCN(S(=O)(=O)c4ccc5c(c4)OCCO5)CC3)coc2c1 [SR-4559] | 510 ± 60 |
| CCCCNC(=O)Nc1ccc2c(c1)N(C)C(=O)c1ccccc1S2 [SR-4995] | 200 ± 30 |
